Test [1] has as its system Yersinia pseudotuberculosis. The test can be described thus: Effect on T3S in Yersinia pseudotuberculosis 3 pIB29 assessed as inhibition of light emission at 50 uM by luciferase reporter gene assay. The procedure, abridged:
(§1)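 Strain YPIII-pIB29 (yopE-luxAB transcriptional fusion, lacking YopH), grown overnight at ambient temperature in BHI with 5 mM EGTA and 20 mM MgCl2 to deplete calcium, then adjusted to OD600 0.15-0.25. Compounds in DMSO (≤1% final) at 100, 50, 20 or 10 µM final, in triplicate. Plates shaken 1 h at ambient temperature, then 2 h at 37 °C. Decanal added within 30 min and luminescence read at once. Result is % inhibition of light versus control.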
(A reporter such as luciferase makes a cellular process visible.)

Test [2] addresses Tyrosine-protein phosphatase YopH (Yersinia pseudotuberculosis serotype I (strain IP32953)) (UniProt P08538). Description: Inhibition of Yersinia pseudotuberculosis YP3-pIB102 YopH at 10 uM. The essentials:
(§2)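 Strain YPIII-pIB102 grown overnight at 26 °C in BHI with 25 µg/ml chloramphenicol. Diluted to OD600 0.08 in calcium-depleted BHI (5 mM EGTA, 20 mM MgCl2), with compound at 100, 50, 20 or 10 µM, and shaken 2 h at 37 °C. Culture aliquot added to 25 mM p-nitrophenyl phosphate, 40 mM MES pH 5.0 and 1.6 mM DTT for 15 min at 37 °C. Stopped with NaOH and read at A405. Triplicates; result is % inhibition of secreted YopH activity.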

The subject of test [3] is Yersinia pseudotuberculosis. Description: Effect on T3S in Yersinia pseudotuberculosis 3 pIB29 assessed as inhibition of light emission at 10 uM by luciferase reporter gene assay. The essentials: as §1
In test [4] the test system is Yersinia pseudotuberculosis. The test can be described thus: Growth inhibition of Yersinia pseudotuberculosis. Type of test: functional, organism-based. The procedure, abridged: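 Wild-type YPIII-pIB102 diluted to OD600 0.05-0.1 in BHI with 2.5 mM CaCl2. Grown at 37 °C with shaking, with compound at 10, 20, 50 or 100 µM. Absorbance read at 600 nm periodically, or at 595 nm hourly, over six hours and compared with the control growth curve.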

Test [5] relates to Yersinia pseudotuberculosis. Description: Effect on T3S in Yersinia pseudotuberculosis 3 pIB29 assessed as inhibition of light emission at 20 uM by luciferase reporter gene assay. The essentials: as §1
Test [6] has as its target Tyrosine-protein phosphatase YopH (Yersinia pseudotuberculosis serotype I (strain IP32953)) (UniProt P08538). The test can be described thus: Inhibition of Yersinia pseudotuberculosis YP3-pIB102 YopH at 50 uM. The procedure, abridged:
as §2

For test [7] the target is unchanged. The test can be described thus: Inhibition of Yersinia pseudotuberculosis YP3-pIB102 YopH at 100 uM. The essentials: as §2
Test [8] shares this target. Description: Inhibition of Yersinia pseudotuberculosis YP3-pIB102 YopH at 20 uM. The essentials:
as §2

Test [9] relates to Yersinia pseudotuberculosis. The test can be described thus: Effect on T3S in Yersinia pseudotuberculosis 3 pIB29 assessed as inhibition of light emission at 100 uM by luciferase reporter gene assay. The essentials:
as §1

Molecules are shown by their SMILES. Calls of active or inactive are those of the source. The rule behind the calls is not given here.

Sequence of Tyrosine-protein phosphatase YopH (Yersinia pseudotuberculosis serotype I (strain IP32953)) (P08538 whole entry): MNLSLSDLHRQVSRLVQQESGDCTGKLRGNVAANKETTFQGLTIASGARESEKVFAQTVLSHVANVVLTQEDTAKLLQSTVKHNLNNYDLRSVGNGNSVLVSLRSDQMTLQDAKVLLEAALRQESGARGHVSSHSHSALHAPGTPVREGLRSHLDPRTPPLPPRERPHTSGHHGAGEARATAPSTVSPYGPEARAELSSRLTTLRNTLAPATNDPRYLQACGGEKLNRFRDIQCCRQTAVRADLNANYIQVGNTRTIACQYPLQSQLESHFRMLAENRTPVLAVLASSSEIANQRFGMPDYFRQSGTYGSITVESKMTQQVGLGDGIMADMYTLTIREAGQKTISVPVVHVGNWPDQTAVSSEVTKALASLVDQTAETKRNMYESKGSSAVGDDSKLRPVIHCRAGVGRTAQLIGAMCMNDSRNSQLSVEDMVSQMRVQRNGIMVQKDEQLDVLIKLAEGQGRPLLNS

Consider `O=C(Nc1ccc(Cl)c(Cl)c1)c1cc(Cl)ccc1NS(=O)(=O)c1cccc2nsnc12`, for which the inhibition – broadly, the relative decrease from the control value, in per cent – in [1] was found to be 69%; in test [2], 19%; in [3] it was 48%; in test [5], 68%; in test [6], 66%; in test [7], 63%. In addition, the inhibition in test [8] and in [9] was 62% throughout. In addition, in test [4], the outcome was inactive.

Regarding `O=C(Nc1ccc(Cl)c(Cl)c1)c1cc(F)c(F)cc1NS(=O)(=O)c1cccc([N+](=O)[O-])c1`, the inhibition in test [1] is 79%; in test [2] it was 26%; in [3], 9%; in [5] it was 33%; in test [6], 74%; in [7] it was 81%. In addition, the results for the inhibition in test [8] and in test [9] were 67% and 90%, respectively. In test [4], the result was inactive.

With `O=C(Nc1ccc(F)cc1)c1cc(F)c(F)cc1NS(=O)(=O)c1cccc(F)c1`, the inhibition turned out to be 71% in test [1]; 27% in test [2]; 22% in [3]; 51% in test [5]; 63% in test [6]; 70% in [7]. Further, the inhibition in test [8] came out at 54%; in test [9] it was 75%. Moreover, the result in [4] was inactive.

For the compound `O=C(Nc1ccc(Cl)c(Cl)c1)c1cc(F)c(F)cc1NS(=O)(=O)c1cc(Cl)cc(Cl)c1O`, the inhibition is 92% in test [1]; 57% in test [2]; 69% in test [3]; 85% in test [5]; 80% in [6]; 81% in test [7]. The inhibition in [8] is 82%; in test [9], 92%. For the same compound, in test [4], the outcome was inactive.

In the case of `O=C(Nc1ccc2c(c1)OCO2)c1ccc(Cl)cc1NS(=O)(=O)c1ccccc1`, the inhibition in [1] came out at 10%; in [2], 14%; in test [3], 4%; in test [5], 7%; in test [6] it was 25%; in test [7] it was 34%. Moreover, the inhibition in test [8] amounted to 19%; in test [9], 15%. Besides, in test [4], the result was inactive.

As to `O=C(Nc1ccc2c(c1)OCO2)c1ccc(Cl)cc1NS(=O)(=O)c1ccc(Cl)c(Cl)c1`, the inhibition worked out at 74% in test [1]; 33% in test [2]; 37% in [3]; 66% in test [5]; 64% in [6]; 59% in test [7]. Moreover, the inhibition in [8] was 60%; in test [9], 69%. Further, the result in test [4] was inactive.

Turning to `O=C(Nc1ccc(F)c(F)c1)c1cc(F)c(F)cc1NS(=O)(=O)c1cccc([N+](=O)[O-])c1`, the inhibition in [1] is 23%; in test [3] it was -2%; in test [5] it was 2%; in test [9], 49%. Moreover, in [4], the result was inactive.

As to `O=C(Nc1ccc2cccnc2c1)c1cc(Cl)ccc1NS(=O)(=O)c1ccc(Cl)c(Cl)c1`, the inhibition in [1] turned out to be 59%; in [3], 18%; in [5], 51%; in [9] it was 52%. In addition, the outcome in [4] was inactive.

For `O=C(Nc1ccc(Cl)c(Cl)c1)c1cc(Cl)ccc1NS(=O)(=O)c1ccccc1`, the inhibition in test [1] turned out to be 73%; in test [3], 58%; in [5], 70%; in test [9] it was 70%. Also, the result in [4] was inactive.

Take `COc1ccc(NC(=O)c2ccc(Cl)cc2NS(=O)(=O)c2ccc(Cl)c(Cl)c2)cc1`: the inhibition in test [1] was 72%; in test [2] it was 35%; in test [3] it was 43%; in [5] it was 67%; in test [6] it was 35%; in test [7] it was 34%. Further, the results for the inhibition in test [8] and in test [9] were 60% and 72%, respectively. In [4], the outcome was inactive.

For the compound `O=C(Nc1ccc2cccnc2c1)c1cc(Cl)ccc1NS(=O)(=O)c1ccccc1`, the inhibition in [1] amounted to 7%; in [3], 0%; in test [5], 2%; in test [9], 10%. The result in test [4] was inactive.

Regarding `O=C(Nc1ccc(F)c(F)c1)c1ccc(Cl)cc1NS(=O)(=O)c1cc(Cl)cc(Cl)c1O`, the inhibition is 86% in test [1], 15% in test [3], 50% in test [5] and 87% in test [9]. The outcome in test [4] was inactive.

Values taken from ChEMBL document CHEMBL1137500, “Inhibitors of type III secretion in Yersinia: design, synthesis and multivariate QSAR of 2-arylsulfonylamino-benzanilides” (Bioorg Med Chem, 2007).
